Source: ChEMBL document CHEMBL1132488, “On the bioactive conformation of NAN-190 (1) and MP3022 (2), 5-HT(1A) receptor antagonists” (J Med Chem, 1999)

Assays:
Rattus norvegicus [1] = species: Rattus norvegicus; test: Dose inhibiting 8-OH-DPAT-induced behavioral syndrome(FBP: flat body posture) by the compound in reserpine pretreated rats.
Rattus norvegicus [2] = test: Effect on 8-OH-DPAT-Induced LLR(lower lip retraction) in rats at a dose of 1 mg/kg; type: functional
Outline: (§1)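 Male Wistar rats, groups of 6. Compound given ip in 1% Tween 80 45 min before 8-OH-DPAT 1 mg/kg sc. Lower incisor visibility scored 0/0.5/1 at 15, 30 and 45 min after agonist, summed (max 3). Mean ± SEM; Newman–Keuls test; ED50 with range.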

Rattus norvegicus [3] = species: Rattus norvegicus; test: Effect on 8-OH-DAPT- induced behavioral syndrome(FBP: flat body posture) by the compound in reserpine pretreated rats at a dose of.1; type: functional
Rattus norvegicus [4] = species: Rattus norvegicus; test: Effect on 8-OH-DAPT- induced behavioral syndrome(FT: forepaw treading) by the compound in reserpine pretreated rats at a dose of 8.; type: functional
Outline: (§2)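 Reserpinized male Wistar rats (reserpine 1 mg/kg sc, 18 h before), groups of 6. Compound given ip in 1% Tween 80 60 min before 8-OH-DPAT 5 mg/kg sc. FBP/FT rated 0–3 at 3, 6, 9, 12 and 15 min after agonist, summed (max 15). Mean ± SEM; Newman–Keuls test; ED50 with range.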

Rattus norvegicus [5] = species: Rattus norvegicus; test: Induction of behavioral syndrome(FT: forepaw treading) by the compound in reserpine pretreated rats at a dose of 8.; type: functional
Outline: (§3)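 Male Wistar rats (260–300 g) were given reserpine 1 mg/kg sc in saline 18 h before testing. Test compound was then given alone ip as a 1% Tween 80 suspension (2 mL/kg). FBP and FT were each scored 0–3 and summed (maximum 15). n=6 per group; mean ± SEM; Newman–Keuls test.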

Rattus norvegicus [6] = test: Induction of LLR(lower lip retraction) by the compound in rats at a dose of 4 mg/kg; type: functional
Outline: (§4)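 Male Wistar rats, groups of 6, given compound alone ip as 1% Tween 80 suspension. Lower incisor visibility scored 0/0.5/1 at 15, 30 and 45 min after dosing, summed (max 3 per rat). Mean ± SEM versus vehicle, Newman–Keuls test; ED50 with range.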

Rattus norvegicus [7] = species: Rattus norvegicus; test: Effect on 8-OH-DAPT- induced behavioral syndrome(FT: forepaw treading) by the compound in reserpine pretreated rats at a dose of 2.; type: functional
Rattus norvegicus [8] = test: Effect on 8-OH-DPAT-Induced LLR(lower lip retraction) in rats at a dose of 4 mg/kg; type: functional
Outline: as §1

Rattus norvegicus [9] = test: Effect on 8-OH-DPAT-Induced LLR(lower lip retraction) in rats at a dose of 2 mg/kg; type: functional
Outline: as §1

Rattus norvegicus [10] = species: Rattus norvegicus; test: Effect on 8-OH-DAPT- induced behavioral syndrome(FBP: flat body posture) by the compound in reserpine pretreated rats at a dose of 2.; type: functional
Rattus norvegicus [11] = species: Rattus norvegicus; test: Induction of behavioral syndrome(FT: forepaw treading) by the compound in reserpine pretreated rats at a dose of 2.; type: functional
Rattus norvegicus [12] = species: Rattus norvegicus; test: Induction of behavioral syndrome(FBP: flat body posture) by the compound in reserpine pretreated rats at a dose of 2.; type: functional
Outline: (§5)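 Male Wistar rats (260–300 g), groups of 6, given reserpine 1 mg/kg sc 18 h before test. Compounds given ip as 1% Tween 80 suspension. FBP and FT rated 0–3 in 45-s sessions every 3 min, starting 3 min after dosing. Score summed over 5 periods (max 15 per symptom). Mean ± SEM; Newman–Keuls test.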

Rattus norvegicus [13] = species: Rattus norvegicus; test: Induction of behavioral syndrome(FBP: flat body posture) by the compound in reserpine pretreated rats at a dose of 8.; type: functional
Outline: as §3

Rattus norvegicus [14] = species: Rattus norvegicus; test: Induction of behavioral syndrome(FT: forepaw treading) by the compound in reserpine pretreated rats at a dose of 4.; type: functional
Outline: as §3

Rattus norvegicus [15] = species: Rattus norvegicus; test: Induction of behavioral syndrome(FBP: flat body posture) by the compound in reserpine pretreated rats at a dose of.1; type: functional
Rattus norvegicus [16] = species: Rattus norvegicus; test: Dose Inducing behavioral syndrome(FT: forepaw treading) by the compound in reserpine pretreated rats.; type: functional
Outline: as §5

Rattus norvegicus [17] = test: Induction of LLR(lower lip retraction) by the compound in rats at a dose of 2 mg/kg; type: functional
Outline: as §4

Rattus norvegicus [18] = species: Rattus norvegicus; test: Effective dose of the required to inhibit symptoms produced by 8-OH-DPAT; type: functional
Outline: as §2

Rattus norvegicus [19] = species: Rattus norvegicus; test: Induction of behavioral syndrome(FBP: flat body posture) by the compound in reserpine pretreated rats at a dose of 4.; type: functional
Outline: as §3

Rattus norvegicus [20] = test: Induction of LLR(lower lip retraction) by the compound in rats at a dose of 1 mg/kg; type: functional
Outline: as §4

Rattus norvegicus [21] = species: Rattus norvegicus; test: Effect on 8-OH-DAPT- induced behavioral syndrome(FT: forepaw treading) by the compound in reserpine pretreated rats at a dose of 4.; type: functional
Outline: as §2

Rattus norvegicus [22] = species: Rattus norvegicus; test: Effect on 8-OH-DAPT- induced behavioral syndrome(FBP: flat body posture) by the compound in reserpine pretreated rats at a dose of 8.; type: functional
Outline: as §2

Rattus norvegicus [23] = species: Rattus norvegicus; test: Effect on 8-OH-DAPT- induced behavioral syndrome(FT: forepaw treading) by the compound in reserpine pretreated rats at a dose of.1; type: functional
Rattus norvegicus [24] = species: Rattus norvegicus; test: Effect on 8-OH-DAPT- induced behavioral syndrome(FBP: flat body posture) by the compound in reserpine pretreated rats at a dose of 4.; type: functional
Outline: as §2

Rattus norvegicus [25] = species: Rattus norvegicus; test: Induction of behavioral syndrome(FT: forepaw treading) by the compound in reserpine pretreated rats at a dose of.1; type: functional

`COc1ccccc1N1CCN(CCCCN2C(=O)c3ccccc3C2=O)CC1` [NAN-190] was tested, and the ED50 (Rattus norvegicus [1]) was 2 mg/kg, the LLR score (Rattus norvegicus [2]) was 1.7 and the FBP mean score (Rattus norvegicus [3]) was 12.4. It also gave an FT mean score (Rattus norvegicus [4]) of 1.8, an FT mean score (Rattus norvegicus [5]) of 0.1 and an LLR score (Rattus norvegicus [6]) of 0.1. For the same compound, the FT mean score (Rattus norvegicus [7]) was 5.7, the LLR score (Rattus norvegicus [8]) was 0.6 and the LLR score (Rattus norvegicus [9]) was 1.4. The FBP mean score (Rattus norvegicus [10]) was 6, the FT mean score (Rattus norvegicus [11]) was 0.2 and the FBP mean score (Rattus norvegicus [12]) was 0.2. The FBP mean score (Rattus norvegicus [13]) was 0.2, the FT mean score (Rattus norvegicus [14]) was 0.2 and the FBP mean score (Rattus norvegicus [15]) was 0.1. It also gave an ED50 (Rattus norvegicus [16]) of 2.5 mg/kg, an LLR score (Rattus norvegicus [17]) of 0.1 and an ED50 (Rattus norvegicus [18]) of 1.7 mg/kg. For the same compound, the FBP mean score (Rattus norvegicus [19]) was 0.1, the LLR score (Rattus norvegicus [20]) was 0.1 and the FT mean score (Rattus norvegicus [21]) was 6.2. It also gave an FBP mean score (Rattus norvegicus [22]) of 2.3, an FT mean score (Rattus norvegicus [23]) of 10.8 and an FBP mean score (Rattus norvegicus [24]) of 2.3. For the same compound, the FT mean score (Rattus norvegicus [25]) was 0.1.
